MITF act – increases MITF-driven TRPM1 promoter luciferase signal | SK-MEL-5 TRPM1-promoter luciferase, 24 h; % of positive control, neutral wells = 0 | activation, % at 12.5 µM | actives 0.75% (n = 300,000);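 active means mean activation of at least 80% with every replicate also reaching 80%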;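 further: 0% = neutral control wells and 100% = parthenolide positive control wells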
Cneo AK release – Cryptococcus neoformans lysis via adenylate kinase release. C. neoformans lysis, adenylate kinase release luminescence, 4 h; normalised: neutral wells 0, clomiphene wells 100. actives 0.2% (n = 360,000). lysis activity, % at 15 µM;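 active means mean lysis activity across replicates of at least 80%, whatever share of replicates individually reach that level; inactive means mean lysis activity below 80%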
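Material – log-phase Cryptococcus neoformans yeast cells · Input – 5 × 10^6 yeast cells/mL · Medium – fresh YPD growth medium · Doses – single compound concentration per well · Timing – static 4 h at 37 °C with compound, 1 h detection · Detection – adenylate kinase release luminescence · Read-out – signal increase indicating cell lysis · Control set – Clomiphene as positive lysis control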
PGC1a acetyl inh – PGC1a acetylation modulation, inhibitor mode; U2OS PGC1a acetylation, AlphaScreen anti-acetyl-lysine; with virally co-expressed GCN5 acetyltransferase; inhibition, % at 15.6 µM; actives 0.17% (n = 350,000); AID 651687;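 active means every replicate shows inhibition of at least 40%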;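 further: 0% = neutral control wells and 100% = positive control wells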
Wnt act – Wnt/beta-catenin pathway activation | Wnt/beta-catenin reporter cell assay, activator, plate reader | actives 1.2% (n = 300,000) | AID 743398 | activation, % at 9.35 µM; in the data active means activation above about 30%, passing the limit was not always enough;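 further: 0% = neutral control wells and 100% = positive control wells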
Starred values were filed as active, the others as inactive. This is a sample that favours compounds with a hit; in the whole collection about 1.5% have one here.

Results for COc1ccc2c3c(n(C)c2c1)[C@@H](CO)N(C(=O)Nc1c(C)noc1C)CC31CCN(CC2CC2)CC1 ?
PGC1a acetyl inh: -6.9

Results for Cc1cc2nn(-c3ccc(F)cc3)nc2cc1N ?
Cneo AK release: -2.3; PGC1a acetyl inh: 18.0; Wnt act: 19.3

What do the screens show for `CCOC(=O)c1c(C)nc(C)c(C(=O)OCC)c1-c1ccc(OC)cc1`?
MITF act: -5.2; Cneo AK release: 1.4; PGC1a acetyl inh: -4.4; Wnt act: 0.7

Results for Cc1noc(C)c1NC(=O)Nc1ccc2c(c1)C(=O)N([C@@H](C)CO)C[C@H](C)[C@@H](CN(C)C(=O)Nc1ccc(C(F)(F)F)cc1)OCCCC[C@@H](C)O2 ?
Cneo AK release: -1.4; PGC1a acetyl inh: 1.1

How did O=C(C[C@@H]1C[C@@H]2c3cc(NC(=O)CC4CC4)ccc3O[C@@H]2[C@H](CO)O1)NCc1ccc2c(c1)OCO2 do in these assays?
Cneo AK release: 3.2; PGC1a acetyl inh: -5.1

How did Cc1ccc2oc(C(=O)Nc3nonc3C)c(C)c2c1 do in these assays?
MITF act: 74.5; Cneo AK release: -7.1; PGC1a acetyl inh: 12.5; Wnt act: 12.4

Results for CC1Cc2ccccc2N1C(=O)CSc1ncc(-c2ccc(F)cc2)n1C (configuration not stated) ?
MITF act: 41.7; Cneo AK release: -1.6; Wnt act: 58.9*

How did Cc1cc(C(=O)Nc2cccc3c2O[C@H](CN(C)Cc2ccc4c(c2)OCO4)[C@H](C)CN([C@@H](C)CO)C3=O)n(C)n1 do in these assays?
Cneo AK release: -3.6; PGC1a acetyl inh: 4.2

Results for Cc1cc(C)n(-c2nnc(NC34CC5CC(CC(C5)C3)C4)nn2)n1 ?
MITF act: 138.4*; Cneo AK release: -0.4; PGC1a acetyl inh: 9.2

Results for O=C(CCCC(=O)c1ccc(O)cc1)c1ccc(O)cc1 ?
MITF act: 98.0*; Cneo AK release: 0.7; PGC1a acetyl inh: -1.7; Wnt act: 55.9*

How did CCOC(=O)N(C)C[C@@H]1OCc2ccccc2-c2ccccc2C(=O)N([C@@H](C)CO)C[C@H]1C do in these assays?
Cneo AK release: -2.6; PGC1a acetyl inh: 4.3

Results for CCn1cnc2cc(NCc3ccc(Br)cc3)ccc21 ?
Wnt act: 35.9*

How did CC(C)NC(=O)N(C)C[C@@H]1Oc2ccc(NC(=O)Nc3ccc(F)cc3)cc2CC(=O)N([C@@H](C)CO)C[C@@H]1C do in these assays?
Cneo AK release: 0.1; PGC1a acetyl inh: 6.2

Results for Cc1nc2ccc(NC(=O)Cc3c(F)cccc3Cl)cc2s1 ?
MITF act: 108.0*; Wnt act: 39.1*

What do the screens show for `C[N+]1(C)CCC(=C2c3ccccc3CC(=O)c3sccc32)CC1`?
Cneo AK release: 0.1; PGC1a acetyl inh: 93.7*; Wnt act: 19.9

Results for O=C1CN(Cc2ccc(F)cc2)C[C@@H]2[C@H](c3ccc(-c4ccccc4)cc3)[C@@H](CO)N12 ?
PGC1a acetyl inh: -0.1

What do the screens show for `Oc1ccc(/C=N/Nc2ccccc2)cc1`?
MITF act: -16.9; Cneo AK release: -0.3; Wnt act: -2.7

What do the screens show for `C[C@H](O)C#Cc1cnc2c(c1)C(=O)N([C@@H](C)CO)C[C@H](C)[C@@H](CN(C)Cc1cccc(F)c1)O2`?
Cneo AK release: 19.8; PGC1a acetyl inh: -1.5

How did C/C=C/c1cnc2c(c1)C(=O)N([C@H](C)CO)C[C@@H](C)[C@@H](CN(C)C(=O)Nc1ccc(F)cc1)O2 do in these assays?
Cneo AK release: 1.4; PGC1a acetyl inh: 7.8

How did COc1ccc2c3c(n(C)c2c1)[C@H](CO)N(C(=O)Nc1ccc(F)cc1)CC31CCN(S(=O)(=O)c2cccs2)CC1 do in these assays?
PGC1a acetyl inh: 6.0

What do the screens show for `O=C(CCCc1ccccc1)c1ccccc1`?
MITF act: 91.8*; Cneo AK release: 0.7; Wnt act: 31.4*

How did Cn1ccnc1SCC(=O)c1cccc(C(F)(F)F)c1 do in these assays?
MITF act: 88.6*; Cneo AK release: 2.1; PGC1a acetyl inh: 3.7; Wnt act: 24.5

Results for CCN(CC)S(=O)(=O)c1cc(C(=O)Nc2ccc(Cl)cn2)ccc1C ?
MITF act: 104.8*; Cneo AK release: -5.5; PGC1a acetyl inh: -0.9

What do the screens show for `Cc1ccc2nc3ccc(N4CCCC4)nn3c(=O)c2c1`?
MITF act: 93.7*; Cneo AK release: -1.0; PGC1a acetyl inh: 1.8

What do the screens show for `COc1ccc(CCC(=O)Nc2nnc(C)s2)cc1`?
Cneo AK release: -1.0; PGC1a acetyl inh: 7.4; Wnt act: 63.3*

Results for CC=Cc1ccc2n(c1=O)C[C@H]1[C@H](CO)[C@@H](C(=O)NCc3ccccc3)[C@@H]2N1S(C)(=O)=O (mixture of isomers) ?
Cneo AK release: -1.6

Results for O=C(C[C@H]1CC[C@@H](NC(=O)Nc2cc(F)ccc2F)[C@@H](CO)O1)Nc1ccc(-c2ccccc2)cc1 ?
Cneo AK release: -9.6; PGC1a acetyl inh: -4.7

Results for O=C(CSc1ccc(-c2ccc(F)cc2)nn1)N1CCCCC1 ?
MITF act: 40.2; Cneo AK release: 0.1; PGC1a acetyl inh: 4.1; Wnt act: 2.9

How did S=c1[nH]nc(-c2ccncc2)n1/N=C/C(Cl)=C\c1ccccc1 do in these assays?
MITF act: 70.9; Wnt act: 31.8*

What do the screens show for `O=C(Nc1ccc2c(c1)CCC2)c1cccc(OC(F)F)c1`?
Cneo AK release: -6.2; PGC1a acetyl inh: -7.0; Wnt act: 64.9*

Results for Cn1nnnc1SCC(=O)Nc1nc2c(s1)CCCC2 ?
MITF act: 93.1*; Cneo AK release: -1.2; PGC1a acetyl inh: -8.0; Wnt act: inconclusive

What do the screens show for `O=C(NCC1CC1)c1ccc2c3n(nc2c1)-c1ccccc1CO3`?
MITF act: 44.4; Cneo AK release: -7.1; PGC1a acetyl inh: 1.7; Wnt act: 45.9*

What do the screens show for `COCC(=O)N(C)C[C@@H]1Oc2cc(-c3cccnc3)ccc2S(=O)(=O)N([C@@H](C)CO)C[C@H]1C`?
Cneo AK release: 1.7; PGC1a acetyl inh: 9.6

What do the screens show for `Cc1cc(NC(=O)/C=C/c2ccc(F)cc2)n(-c2nc3ccccc3[nH]2)n1`?
MITF act: 30.9; Cneo AK release: 0.0; Wnt act: -1.8

How did O=C1C(Nc2ccccc2)=C/C(=N/S(=O)(=O)c2cccs2)c2ccccc21 do in these assays?
MITF act: -94.9; Cneo AK release: -4.0; PGC1a acetyl inh: 59.3*

How did COc1ccc(C(=O)Cc2cc3cccc(OC)c3oc2=O)cc1 do in these assays?
MITF act: 31.9; Cneo AK release: 0.0; PGC1a acetyl inh: 0.5; Wnt act: 3.2

How did COc1ccc(/C=C/c2nc(-c3ccccc3O)n[nH]2)cc1 do in these assays?
MITF act: 42.5; Wnt act: 38.0*

How did CN(C)C(=O)C[C@@H]1CC[C@@H]2[C@@H](COc3ccc(NC(=O)C4CCC4)cc3C(=O)N2C)O1 do in these assays?
PGC1a acetyl inh: 7.6

Assay outcomes deposited in PubChem BioAssay by Broad Institute.
